From ChEMBL document CHEMBL4613315, “Design of First-in-Class Dual EZH2/HDAC Inhibitor: Biochemical Activity and Biological Evaluation in Cancer Cells” (ACS Med Chem Lett, 2020)
pIC50: −log10 of the molar value. The source made the active and inactive calls. No cut-off for these calls is given here.

Tests used:
[1] = tested on: U-937; assay: Cytotoxicity against human U937 cells assessed as reduction in cell viability at 25 uM in presence of vorinostat incubated for 72 hrs by CellTiter-Glo Luminescent cell viability assay relative to control; assay type: functional; settings: U-937, 72 h
In short: (§1)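 Viability after 72 h of single-agent or combined treatment with the HDAC inhibitor (0.05–0.25 μM) and the EZH2 inhibitor. EZH2 inhibitor range: U937 5–25 μM; RH4 10–50 μM. Synergy was assessed by combination index and isobologram analysis.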

[2] = tested on: U-937; assay: Cytotoxicity against human U937 cells assessed as reduction in cell viability at 25 uM incubated for 72 hrs by CellTiter-Glo Luminescent cell viability assay relative to control; assay type: functional; settings: U-937, 72 h; in short: as §1
[3] = tested on: U-937; assay: Cytotoxicity against human U937 cells assessed as reduction in cell viability at 10 uM in presence of vorinostat incubated for 72 hrs by CellTiter-Glo Luminescent cell viability assay relative to control; assay type: functional; settings: U-937, 72 h; in short: as §1
[4] = molecular target: T1, Histone deacetylase (Homo sapiens) (UniProt Q13547+O15379+Q9UBN7+Q92769+Q9UQL6+Q8WUI4+Q9BY41+Q96DB2+P56524+Q9UKV0+Q969S8); assay: Inhibition of HDAC in human U937 cells assessed as Ac-H3 level at 50 uM in presence of vorinostat incubated for 120 hrs by Western blot analysis (reference value: 1); assay type: cell-based; settings: U-937
In short: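 U937 leukemia cells given EZH2 inhibitor 50 μM together with HDAC inhibitor 0.5 μM; Western blot at 96 and 120 h for H3K27me3 or acetyl-H3, actin as loading control; densitometry normalized to loading control then to DMSO vehicle.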

[5] = molecular target: T2, Protein deacetylase HDAC6 (Homo sapiens) (UniProt Q9UBN7); assay: Inhibition of HDAC6 in human RH4 cells assessed as acetylated alpha-tubulin level at 50 uM incubated for 96 hrs by Western blot analysis; assay type: cell-based
T2 sequence (whole entry): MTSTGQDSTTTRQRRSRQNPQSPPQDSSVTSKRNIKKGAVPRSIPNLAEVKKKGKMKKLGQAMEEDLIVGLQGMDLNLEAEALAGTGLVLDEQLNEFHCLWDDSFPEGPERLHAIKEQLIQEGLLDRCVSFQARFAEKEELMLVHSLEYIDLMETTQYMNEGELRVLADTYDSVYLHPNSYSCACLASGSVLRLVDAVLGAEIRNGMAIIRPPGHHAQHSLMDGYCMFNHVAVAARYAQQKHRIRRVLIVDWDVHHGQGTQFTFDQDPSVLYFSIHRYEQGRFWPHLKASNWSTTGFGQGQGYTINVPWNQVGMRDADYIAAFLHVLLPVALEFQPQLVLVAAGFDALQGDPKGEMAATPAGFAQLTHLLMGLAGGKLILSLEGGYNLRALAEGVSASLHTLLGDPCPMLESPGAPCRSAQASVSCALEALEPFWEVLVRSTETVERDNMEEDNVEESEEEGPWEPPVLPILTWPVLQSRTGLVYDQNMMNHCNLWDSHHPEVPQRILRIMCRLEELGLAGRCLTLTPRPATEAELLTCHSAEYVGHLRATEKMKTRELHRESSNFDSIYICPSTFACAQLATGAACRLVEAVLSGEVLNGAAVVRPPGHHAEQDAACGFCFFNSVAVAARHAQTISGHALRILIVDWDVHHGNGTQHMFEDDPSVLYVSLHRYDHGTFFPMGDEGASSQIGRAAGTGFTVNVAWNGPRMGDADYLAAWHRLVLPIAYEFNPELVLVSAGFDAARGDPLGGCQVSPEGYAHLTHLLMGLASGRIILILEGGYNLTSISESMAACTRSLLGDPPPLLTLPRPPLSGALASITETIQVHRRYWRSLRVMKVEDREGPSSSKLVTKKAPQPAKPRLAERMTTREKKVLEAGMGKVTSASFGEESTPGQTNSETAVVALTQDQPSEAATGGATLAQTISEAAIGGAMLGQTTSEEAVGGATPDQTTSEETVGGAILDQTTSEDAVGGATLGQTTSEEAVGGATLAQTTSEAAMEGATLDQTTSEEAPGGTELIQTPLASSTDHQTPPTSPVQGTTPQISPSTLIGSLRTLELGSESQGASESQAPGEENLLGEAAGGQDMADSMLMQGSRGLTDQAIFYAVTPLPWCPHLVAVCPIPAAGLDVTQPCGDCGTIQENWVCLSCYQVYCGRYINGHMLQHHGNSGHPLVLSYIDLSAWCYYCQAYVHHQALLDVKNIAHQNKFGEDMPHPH

[6] = molecular target: T1, Histone deacetylase (Homo sapiens); assay: Inhibition of HDAC in human U937 cells assessed as Ac-H3 level at 50 uM incubated for 96 hrs by Western blot analysis (reference value: 1); assay type: cell-based; settings: U-937
[7] = molecular target: Histone-lysine N-methyltransferase EZH2 (Homo sapiens, UniProt Q15910); assay: Inhibition of EZH2 in human RH4 cells assessed as H3K27me3 level at 50 uM in presence of vorinostat incubated for 96 hrs by Western blot analysis (reference value: 1); assay type: cell-based
In short: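 RH4 cells co-treated with EZH2 inhibitor at 50 μM plus HDAC inhibitor at 0.15 μM; Western blot after 72 or 96 h for H3K27me3 or acetyl-tubulin, vinculin loading control; densitometry normalized to loading control then DMSO vehicle.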

[8] = molecular target: Histone deacetylase 3 (Homo sapiens, UniProt O15379); assay: Inhibition of human recombinant HDAC3 using AMC-K(Ac)GL as substrate by fluorescence based assay
[9] = molecular target: Histone deacetylase 5 (Homo sapiens, UniProt Q9UQL6); assay: Inhibition of human recombinant HDAC5 using AMC-K(TFA)GL as substrate by fluorescence based assay
[10] = tested on: U-937; assay: Cytotoxicity against human U937 cells assessed as reduction in cell viability incubated for 72 hrs by CellTiter-Glo Luminescent cell viability assay; assay type: functional, cell-based; settings: U-937, 72 h
[11] = tested on: U-87 MG; assay: Cytotoxicity against human U87 cells assessed as reduction in cell viability incubated for 72 hrs by CellTiter-Glo Luminescent cell viability assay; assay type: functional, cell-based, U-87MG ATCC
In short: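 Antiproliferative IC50 after 72 h of treatment. Values are means of three independent experiments, each measured in triplicate, ± SD.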

[12] = Induction of apoptosis in human RH4 cells assessed as early apoptotic cells at 28 uM incubated for 72 hrs by annexin V-FITC staining based flow cytometry (reference value: 10.8 %); assay type: functional
[13] = Induction of apoptosis in human RH4 cells assessed as late apoptotic cells at 28 uM incubated for 72 hrs by annexin V-FITC staining based flow cytometry (reference value: 2.1 %); assay type: functional
[14] = species on record: Homo sapiens; assay: Induction of differentiation of human RH4 cells assessed as increase in myogenin level at 7 uM incubated for 96 hrs by Western blot analysis; assay type: functional
In short: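 Myogenin was measured by Western blot in RH4 cells treated at 7 and 14 μM for 48, 72 and 96 h. Vinculin served as the loading control.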

[15] = tested on: U-87MG ATCC; assay: Upregulation of E-cadherin levels in human U87 cells at 5 to 25 uM incubated for 24 hrs by Western blot analysis; assay type: functional, cell-based
In short: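 U87 glioblastoma cells treated 24 h at 5, 10 and 25 μM with DMSO control; E-cadherin and Snail probed by Western blot, tubulin as loading control.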

[16] = tested on: U-937; assay: Cell cycle arrest in human U937 cells assessed as subG1 accumulation at 10 uM incubated for 72 hrs by propidium iodide staining based flow cytometry (reference value: 4.9 %)

Histone-lysine N-methyltransferase EZH2, sequence (Q15910 whole entry, looked up): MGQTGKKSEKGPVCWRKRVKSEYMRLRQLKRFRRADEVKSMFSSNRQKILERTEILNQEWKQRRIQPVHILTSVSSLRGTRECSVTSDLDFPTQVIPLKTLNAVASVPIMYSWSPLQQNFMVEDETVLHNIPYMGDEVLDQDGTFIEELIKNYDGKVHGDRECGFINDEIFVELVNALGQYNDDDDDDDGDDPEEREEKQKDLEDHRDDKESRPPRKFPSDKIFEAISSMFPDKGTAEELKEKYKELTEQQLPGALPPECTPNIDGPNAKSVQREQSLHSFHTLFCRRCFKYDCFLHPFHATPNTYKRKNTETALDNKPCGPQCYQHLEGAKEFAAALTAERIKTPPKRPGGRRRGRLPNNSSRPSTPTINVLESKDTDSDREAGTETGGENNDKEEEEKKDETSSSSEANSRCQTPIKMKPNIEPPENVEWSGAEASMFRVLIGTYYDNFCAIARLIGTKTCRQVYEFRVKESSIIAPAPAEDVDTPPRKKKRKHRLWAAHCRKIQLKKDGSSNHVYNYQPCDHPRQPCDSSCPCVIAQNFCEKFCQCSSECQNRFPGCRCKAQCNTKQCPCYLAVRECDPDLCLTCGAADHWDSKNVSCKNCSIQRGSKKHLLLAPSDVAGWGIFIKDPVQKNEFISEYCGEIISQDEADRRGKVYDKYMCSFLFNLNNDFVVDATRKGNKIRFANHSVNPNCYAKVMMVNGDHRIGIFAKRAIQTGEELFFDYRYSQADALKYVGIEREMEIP
Histone deacetylase 5, sequence (Q9UQL6 whole entry): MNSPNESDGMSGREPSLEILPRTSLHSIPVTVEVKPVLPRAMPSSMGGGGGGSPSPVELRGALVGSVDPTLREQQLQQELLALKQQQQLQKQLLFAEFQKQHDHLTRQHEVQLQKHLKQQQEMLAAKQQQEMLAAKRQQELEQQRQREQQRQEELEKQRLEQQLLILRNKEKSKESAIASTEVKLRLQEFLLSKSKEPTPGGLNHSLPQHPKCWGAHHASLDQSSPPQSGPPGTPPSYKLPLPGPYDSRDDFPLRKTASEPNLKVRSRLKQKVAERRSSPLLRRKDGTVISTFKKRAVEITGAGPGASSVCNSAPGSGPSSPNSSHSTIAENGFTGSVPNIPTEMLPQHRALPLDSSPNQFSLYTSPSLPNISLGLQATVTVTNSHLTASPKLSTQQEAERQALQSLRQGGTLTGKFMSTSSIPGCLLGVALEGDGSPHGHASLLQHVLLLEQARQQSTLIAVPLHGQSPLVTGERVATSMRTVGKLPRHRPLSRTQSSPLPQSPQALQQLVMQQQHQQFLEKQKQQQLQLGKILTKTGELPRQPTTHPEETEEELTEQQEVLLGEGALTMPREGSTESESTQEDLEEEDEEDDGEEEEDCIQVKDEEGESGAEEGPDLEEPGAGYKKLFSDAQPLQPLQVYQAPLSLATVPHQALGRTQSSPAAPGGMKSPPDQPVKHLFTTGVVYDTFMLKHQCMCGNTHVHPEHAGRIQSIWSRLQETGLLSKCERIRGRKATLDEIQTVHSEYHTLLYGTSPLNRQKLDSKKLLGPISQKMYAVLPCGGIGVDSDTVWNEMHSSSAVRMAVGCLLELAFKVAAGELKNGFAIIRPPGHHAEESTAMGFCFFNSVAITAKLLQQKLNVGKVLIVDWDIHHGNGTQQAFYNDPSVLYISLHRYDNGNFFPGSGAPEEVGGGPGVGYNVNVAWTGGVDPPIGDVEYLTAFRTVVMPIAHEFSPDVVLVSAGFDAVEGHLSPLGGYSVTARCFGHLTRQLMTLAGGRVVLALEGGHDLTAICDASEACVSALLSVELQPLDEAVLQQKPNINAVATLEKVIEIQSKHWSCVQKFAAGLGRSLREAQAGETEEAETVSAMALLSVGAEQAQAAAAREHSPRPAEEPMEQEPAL
Histone deacetylase 3, sequence (O15379 whole entry): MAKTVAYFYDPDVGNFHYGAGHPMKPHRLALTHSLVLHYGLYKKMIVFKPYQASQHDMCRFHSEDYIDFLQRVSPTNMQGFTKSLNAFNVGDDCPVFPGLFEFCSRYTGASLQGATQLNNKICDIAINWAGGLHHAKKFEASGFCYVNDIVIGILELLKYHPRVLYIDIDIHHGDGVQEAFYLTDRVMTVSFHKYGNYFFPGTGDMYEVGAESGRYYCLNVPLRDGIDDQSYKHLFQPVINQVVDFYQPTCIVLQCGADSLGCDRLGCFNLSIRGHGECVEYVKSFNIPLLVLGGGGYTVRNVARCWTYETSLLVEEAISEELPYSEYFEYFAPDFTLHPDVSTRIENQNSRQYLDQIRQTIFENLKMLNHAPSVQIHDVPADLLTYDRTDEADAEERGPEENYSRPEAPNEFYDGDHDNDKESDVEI

Work on `Cc1cc(C)c(CNC(=O)c2cc(C)n(-c3ccccc3)c2C)c(=O)[nH]1` yielded an inhibition at 25 µM [1] of 90%, an inhibition at 25 µM [2] of 25% and an inhibition at 10 µM [3] of 70%. For the same compound, the fold change (FC) [4] was 0.8, the fold change (FC) [5] was 1.4 and the fold change (FC) [6] was 1.4. It also gave a fold change (FC) [7] of 0.2.

`Cc1cc(C)c(CNC(=O)c2cc(C)n(-c3cccc(NC(=O)CCCCCCC(=O)NO)c3)c2C)c(=O)[nH]1` gave a pIC50 [8] of 6.35, a pIC50 [9] of 4.78 and a pIC50 [10] of 5.05. It also gave a pIC50 [11] of 4.70, an Activity [12] of 26.5% and an Activity [13] of 4.4%. For the same compound, the Activity [14] was “Active”, the Activity [15] was “Active” and the Activity [16] was 8.2%.
